# A selection: hits, their analogues and other compounds. The true share with any hit is near 3.9%.
# OX1R antag-1: antagonists of human orexin 1 receptor (OX1R). OX1R-expressing cells, FRET antagonist read-out. inhibition, % at 6.6 µM. 1.8% of 330,000 active. AID 485270; in the data active = inhibition mostly above about 38%, no sharp cut-off; inactive = mostly below about 40%;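 note: 0% = agonist challenge alone and 100% = reference antagonist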
# CHO parental Ca: signal in parental CHO cells, OX1R antagonist counter-screen. 0.63% of 330,000 active. AID 463079. inhibition, % at 5.6 µM. parental CHO-K1, ATP-induced calcium, Fluo-8 fluorescence;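 active = inhibition above that plate's mean sample inhibition plus 3 SD, cut at about 26% in these data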;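 note: 0% = ATP-challenged DMSO wells and 100% = DMSO wells without ATP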
#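 Test system: untransfected parental CHO cell line. Compound: one dose, 5.6 µM nominal. Detection: intracellular calcium via Fluo-8 no-wash fluorescent dye. Measure: % inhibition. Benchmarks: ATP-challenged DMSO wells low, unchallenged DMSO wells high.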
# TAAR1 agonist: agonists of human TAAR1; Q96RJ0; CHO RD-HGA16 TAAR1, Fluo-8 calcium fluorescence; vehicle wells 0%, saturating PEA agonist 100%; activation, % at 3 µM; 0.99% of 360,000 active; AID 624467;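 active = activation above the mean activation of all test compounds in the run plus 3 SD, cut at about 38% in these data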
# Target sequence (Q96RJ0 whole entry, looked up): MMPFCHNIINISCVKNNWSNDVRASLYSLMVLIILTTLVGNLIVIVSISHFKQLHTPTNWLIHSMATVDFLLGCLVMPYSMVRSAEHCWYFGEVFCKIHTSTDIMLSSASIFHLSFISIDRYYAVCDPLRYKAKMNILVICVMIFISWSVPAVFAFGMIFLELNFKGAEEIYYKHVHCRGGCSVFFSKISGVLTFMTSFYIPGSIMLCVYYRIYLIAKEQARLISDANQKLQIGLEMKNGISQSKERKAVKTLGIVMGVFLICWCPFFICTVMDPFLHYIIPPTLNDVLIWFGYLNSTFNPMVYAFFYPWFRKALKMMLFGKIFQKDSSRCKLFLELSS
#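 System: CHO-derived RD-HGA16 cells with stable Gα16 and human TAAR1 / Times: 17-24 h plating, Fluo-8 75 min 37 °C, 30 min RT / Technique: calcium-sensitive Fluo-8 signal, excitation 470-495, emission 515-575 nm / Measure: % activation relative to PEA EC100 response / Benchmarks: DMSO and PEA EC100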
# OX1R antag-2: antagonists of human orexin 1 receptor. O43613. CHO/OX1R cells, Fluo-8 calcium fluorescence, orexin A. inhibition, % at 5 µM. 0.43% of 330,000 active. AID 434989;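 active = inhibition above its plate's threshold, mean inhibition of all tested compounds on the plate plus 3 SD, cut at about 37% in these data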;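 note: 0% = orexin A challenge wells and 100% = SB-334867-A antagonist wells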
# TAAR1 antag: antagonists of human TAAR1. Q96RJ0. CHO RD-HGA16 TAAR1, Fluo-8 calcium fluorescence, antagonist. inhibition, % at 3 µM. 1.5% of 360,000 active. AID 624466;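 active = inhibition above a per-plate cutoff, the mean inhibition of test compounds on that plate plus 3 SD, cut at about 49% in these data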;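 note: 0% = DMSO plus EC80 beta-PEA response and 100% = DMSO alone without agonist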
#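 Test system – hTAAR1-expressing CHO RD-HGA16 cells, Gα16-coupled · Also added – β-PEA at EC80 concentration, post-compound challenge · Compound – 3 µM, single point · Incubation – dye loading 75 min at 37 °C, then 30 min room temperature · Measured by – Fluo-8 intracellular calcium dye fluorescence, real-time kinetic reads · Benchmarks – vehicle and agonist controls · Replicates – singlicate, one well per test compound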
# An asterisk follows results filed as active; x = no result shown.
SMILES,OX1R antag-1,CHO parental Ca,TAAR1 agonist,OX1R antag-2,TAAR1 antag
Cc1ccc(NC(=O)NNS(=O)(=O)c2ccc(Br)cc2)cc1,16.9,-14.7,8.0,-9.2,1.5
O=C(NCCO)c1cccc(-c2cnc3cccnn23)c1,x,x,1.4,x,-8.3
O=C(O)c1cccc(N2C(=O)c3ccc(Oc4ccc(Cl)cc4)cc3C2=O)c1,7.0,-4.5,10.4,0.5,2.3
Cn1c(=O)c2c(ncn2CC(=O)Nc2nc(-c3ccccc3Cl)cs2)n(C)c1=O,10.1,-6.1,38.9*,3.7,19.3
COc1ccccc1N=Nc1nc(-c2ccccc2)c(-c2ccccc2)[nH]1,65.9*,26.2,-2.2,0.2,23.8
O=C(Nc1ccc2ccccc2n1)c1ccccc1Br,42.5*,-18.4,-3.5,-2.9,-23.2
CCc1nc(C)cn1S(=O)(=O)c1cc(C)c(OC)cc1C,8.4,-4.8,-0.2,-11.0,-6.2
COc1ccc(CCC(=O)NCCS(=O)(=O)N2CCN(c3ccccc3)CC2)cc1,7.9,-19.8,6.5,-13.8,21.4
COc1cccc(NC(=O)N(C)C[C@@H]2OCc3cnnn3CCCC(=O)N([C@H](C)CO)C[C@@H]2C)c1,x,x,3.2,x,-2.2
CC(C)(C)c1cc[n+](C2=C([O-])c3ccccc3C(=O)/C2=N\S(=O)(=O)c2ccccc2)cc1,67.2*,-11.4,1.5,-21.5,15.0
CC(=O)c1cccc(NC(=O)CCNS(=O)(=O)c2cccc3nsnc23)c1,58.4*,-14.1,8.8,-20.2,-2.7
O=S(=O)(CCN1C=CC(C(F)(F)F)=NCC1)c1ccc(Cl)cc1Cl,24.2,-21.7,0.9,-23.5,-26.2
COC(=O)C[C@H]1C=C[C@@H](NC(=O)C2CC2)[C@@H](CO)O1,x,x,1.5,x,-17.1
COc1ccccc1NC(=O)c1nn(-c2ccccc2)ccc1=O,71.0*,-8.6,7.1,6.2,13.5
CC1CCN(C(C(=O)Nc2ccc(C(C)C)cc2)c2ccc3c(c2)OCO3)CC1 (centres undefined),13.4,31.1*,1.6,-27.3,-30.3
COc1ccc(-c2nc(NC(=O)c3ccco3)sc2C)cc1,x,x,7.2,x,19.2
COC(=O)[C@]12CCCCC=C1N(Cc1ccccc1)C(=O)[C@H](CC(=O)N1CCC(c3ccccc3)CC1)C2,x,x,3.4,x,53.8*
O=C(C1CCCN(S(=O)(=O)c2cccc3nonc23)C1)N1CCN(c2cccc(Cl)c2)CC1 (centres undefined),9.0,-4.6,10.0,-16.7,49.1*
COc1ccccc1NC(=O)COC(=O)c1cc(C)nc2ccccc12,43.5*,-24.1,7.3,20.2,20.0
COCCN(C(=O)Cc1cccs1)C(C(=O)NCc1ccc(OC)cc1)c1ccc(C)cc1 (centres undefined),7.4,-13.7,14.5,-3.9,28.0
Cc1ccc2ncc(S(=O)(=O)c3ccccc3)c(N3CCCCC3C)c2c1 (centres undefined),32.8,43.6*,-1.8,-22.6,-16.4
Cc1ccc(NN2C(=O)C=C(c3ccc(Cl)cc3)C2=O)cc1,39.5,68.3*,36.8,72.7*,57.5*
Cc1[nH]c2ccc(-c3nnc(SCC(=O)c4ccc(F)cc4)o3)cc2c1C,9.5,3.0,7.6,-15.4,4.2
Cc1ccccc1NC(=S)NCCc1ccccn1,3.5,-1.6,60.2*,-16.4,-1.9
CCc1c(-c2ccc(Br)cc2)ncn1CCc1ccccc1OC,x,x,23.7,x,11.6
SMILES,OX1R antag-1,CHO parental Ca,TAAR1 agonist,OX1R antag-2,TAAR1 antag
COc1ccc2c(C)cc(SCC(=O)c3ccc4c(c3)OCO4)nc2c1,39.6*,-21.9,2.2,-14.7,3.1
O=C(CCSc1nnc(-c2ccncc2)o1)Nc1cccc(Cl)c1,11.9,-4.0,14.0,-1.3,-6.7
Cc1nc2n(n1)C(O)c1cc([N+](=O)[O-])ccc1S2 (centres undefined),92.5*,0.5,x,-8.0,x
COc1ccccc1NC(=O)c1ccc(NC(=O)COC(=O)C(C)C)cc1,-9.6,-5.6,2.4,-9.0,-0.4
O=C(CN1CCN(S(=O)(=O)c2ccccc2C(F)(F)F)CC1)NCc1cccs1,7.3,-14.0,1.6,-6.1,-9.1
COCCn1c(C)cc(C(=O)CSc2nc(C)cc(C)c2C#N)c1C,26.6,10.1,6.3,-0.8,17.2
Cc1cccc(-c2noc(CN(C(=O)/C=C/c3ccccc3Cl)C(C)C)n2)c1,14.9,-4.0,1.2,-12.8,-7.1
O=S(=O)(Nc1ccc2c(c1)OCCO2)c1ccc(F)cc1,5.7,-9.3,40.3*,-16.7,14.9
CC(=O)Nc1ccc(/C(C)=N/Nc2nc(N3CCOCC3)nc(N3CCOCC3)n2)cc1,22.3,-15.7,1.6,-30.5,-3.8

# Source: PubChem BioAssay
